# Source: PubChem
# MC4R ag barr: MC4R agonists recruiting beta-arrestin, primary screen, cell-based, luminescence, agonist arm of biased-ligand search; Melanocortin receptor 4 (Homo sapiens), P32245; U2OS MC4R beta-arrestin complementation; percent of melanotan II response, DMSO zero; activation, % at 8.9 µM; 0.98% of 360,000 active; AID 540308, 2011;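 active = activation above a per-plate cutoff, the mean activation of sample wells on that plate plus 3 SD, cut at about 8% in these data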
# MC4R antagonist: MC4R antagonists of cAMP signaling, primary screen, cell-based, TR-FRET, antagonist arm of biased-ligand search. AID 540295, 2011. 0.48% of 360,000 active. MC4R-expressing cells, MTII-stimulated cAMP, LANCE TR-FRET. Melanocortin receptor 4 (Homo sapiens), P32245. inhibition, % at 6.5 µM;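 active = inhibition above its plate's cutoff, the mean of tested wells on that plate plus 3 SD, cut at about 29% in these data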
#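 Material: U2OS-MC4R stable cell line | Reagent: Melanotan II challenge after compound preincubation | Doses: One concentration, 6.5 µM nominal | Incubation: 30-min compound preincubation, 1-h Melanotan II challenge, 1-h detection, room temperature | Signal: TR-FRET cAMP assay | Replicates: One well per compound, no replicates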
# beta cell repl: inducers of MIN6 beta-cell proliferation, primary screen, ATP luminescence, uHTS; MIN6 cells proliferation, ATPlite luminescence, 48 h; cells starved in 0.2% serum; 100% = growth in 10% serum; proliferation, % at 10 µM; 0.29% of 330,000 active; AID 2380, 2010;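 active = compounds whose signal lies at least 3.5 SD above the mean of all wells on their plate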
# ANO1 activ: TMEM16A chloride channel activators or potentiators, primary screen, cell-based, HTS; HEK293 TMEM16A/YFP-H148Q/I152L, iodide quench fluorescence; stronger effect = lower value; Anoctamin-1 (Mus musculus), Q8BHY3; B-score at 10 µM; 0.3% of 340,000 active;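 active = fluorescence-ratio B-score plate-corrected deviation score at least 3 library SD below zero, with starting fluorescence score within 5 deviations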;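 also: channel opened by trigger with iodide after compound preincubation; score built on the fluorescence ratio of max minus min over baseline; more negative score means more quench and so TMEM16A activation or potentiation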
# Target sequence (Q8BHY3 whole entry, looked up): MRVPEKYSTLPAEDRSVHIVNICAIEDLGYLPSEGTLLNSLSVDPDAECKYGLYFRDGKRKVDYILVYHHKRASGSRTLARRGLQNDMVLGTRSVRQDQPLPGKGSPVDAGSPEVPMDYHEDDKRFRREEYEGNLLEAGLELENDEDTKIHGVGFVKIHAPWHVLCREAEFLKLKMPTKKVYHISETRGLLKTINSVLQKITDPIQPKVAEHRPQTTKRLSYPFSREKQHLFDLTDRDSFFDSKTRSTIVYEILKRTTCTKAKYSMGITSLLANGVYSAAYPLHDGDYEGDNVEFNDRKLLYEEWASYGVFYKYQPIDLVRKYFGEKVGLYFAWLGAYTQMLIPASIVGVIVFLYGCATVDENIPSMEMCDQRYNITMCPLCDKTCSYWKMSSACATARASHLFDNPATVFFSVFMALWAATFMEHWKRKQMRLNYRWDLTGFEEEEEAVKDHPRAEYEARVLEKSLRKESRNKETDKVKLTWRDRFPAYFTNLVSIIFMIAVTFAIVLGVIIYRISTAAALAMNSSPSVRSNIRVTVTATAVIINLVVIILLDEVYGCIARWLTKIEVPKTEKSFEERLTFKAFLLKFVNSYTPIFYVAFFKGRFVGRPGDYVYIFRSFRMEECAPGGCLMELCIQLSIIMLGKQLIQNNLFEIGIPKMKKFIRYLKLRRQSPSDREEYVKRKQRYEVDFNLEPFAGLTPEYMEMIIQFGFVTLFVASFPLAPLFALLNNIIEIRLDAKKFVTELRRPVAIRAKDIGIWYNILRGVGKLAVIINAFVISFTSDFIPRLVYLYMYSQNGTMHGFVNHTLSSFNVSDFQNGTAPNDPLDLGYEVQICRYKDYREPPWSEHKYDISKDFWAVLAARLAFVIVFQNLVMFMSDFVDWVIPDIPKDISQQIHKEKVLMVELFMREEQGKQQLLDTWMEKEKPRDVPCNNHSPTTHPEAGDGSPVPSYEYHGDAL
# TMEM16A inh: TMEM16A chloride channel inhibitors, primary screen, cell-based, HTS; 1.2% of 310,000 active; normalized B-score (activity score, 25-100; higher = stronger inhibition) at 10 µM; Anoctamin-1 (Mus musculus), Q8BHY3; HEK293 TMEM16A/YFP iodide influx fluorescence, ionomycin; AID 588511, 2011;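 active = ratio plate-corrected score three or more library SD toward inhibition, starting fluorescence score within five deviations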;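 also: score derived from kinetic fluorescence span divided by baseline fluorescence per well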
# HTR2A ag: mouse Htr2a agonists via beta-arrestin recruitment, primary screen, cell-based, luminescence; 0.66% of 360,000 active; AID 624169, 2012; activation, % at 7.6 µM; CHO-K1 mHTR2A beta-arrestin complementation; percent of 30 µM serotonin response;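 active = activation above a run cutoff, the mean activation of all tested compounds plus 3 SD, cut at about 14% in these data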
# TMEM16A reconf: TMEM16A chloride channel inhibitors, confirmation, cell-based, re-confirmation; shares compounds with TMEM16A inh; HEK293 TMEM16A/YFP-H148Q, iodide quench fluorescence; ionomycin added to raise cell calcium; inhibition, % at 10 µM; 39% of 2,300 active; AID 652189, 2013;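 active = mean duplicate percent inhibition, scaled so buffer wells are 0 and the reference blocker 100, over three buffer SD above buffer mean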
# TMEM16A Ca cntr: calcium mobilization in TMEM16A/YFP HEK293 cells, confirmation, counter-screen for TMEM16A inhibitor project; shares compounds with TMEM16A inh; Fluo4 calcium mobilization; calcium response (% of ionomycin), % at 10 µM; 2% of 2,300 active; AID 652231, 2013;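 active = duplicate-averaged calcium signal over 20% of the ionomycin maximum, relative to buffer baseline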;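 also: each well's signal is peak minus trough fluorescence divided by its pre-addition baseline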
# Parental YFP cnt: iodide YFP quench changes in parental YFP-HEK293, counter-screen for TMEM16A inhibitor project, cell-based. shares compounds with TMEM16A inh. ionomycin. YFP ratio F(max-min)/F0 at 10 µM. 2,300 tested, under 10 active. AID 652233, 2013;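 active = yellow fluorescent protein signal ratio exceeding the buffer control mean by over 5 SD of those controls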;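 also: ratio is mean of duplicate wells from kinetic YFP trace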
# ClC-1 inh: ClC-1 chloride channel inhibition, selectivity assay for TMEM16A inhibitor project, cell-based, voltage-dependent ClC-1. shares compounds with TMEM16A inh. CHO ClC-1-YFP, iodide influx fluorescence quench; iodide control reads 0, buffer control 100. ratio percent, % at 10 µM. 2,300 tested, under 10 active. AID 652236, 2013;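 active = duplicate-mean ratio percent above the mean of iodide-only control wells, which defines zero, plus 5 of their SD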;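 also: higher percent means stronger block of ClC-1 iodide influx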
# Numbers stand for hits; . = inactive; / = not tested or not shown. The list is not random: actives were taken first. Their share in the collection is about 3.4%.
SMILES,MC4R ag barr,MC4R antagonist,beta cell repl,ANO1 activ,TMEM16A inh,HTR2A ag,TMEM16A reconf,TMEM16A Ca cntr,Parental YFP cnt,ClC-1 inh
CCCCNC(=O)C1(C)CCCCN1C(=O)c1c(C)noc1C (centres undefined),.,.,/,/,/,.,/,/,/,/
Nc1nc(SCC(=O)N2CCc3ccccc3C2)[nH]c(=O)c1-c1ccccc1,.,.,.,.,.,.,.,.,.,.
Cc1ccc(C(=O)Nc2cc(Cl)ccc2OC(=O)c2ccc(C)cc2)cc1,/,/,.,/,.,/,/,/,/,/
CCCCOc1ncnc2c1[nH]c1ccc(F)cc12,.,.,.,.,25,.,.,.,.,.
COc1ccccc1-c1nnc(SCC(=O)Nc2nc(-c3ccccc3)cs2)n1C,.,.,.,.,100,.,18%,.,.,.
CNC(=O)c1ccc(Nc2nnc(-c3ccc(O)cc3)c3ccccc23)cc1,.,.,.,.,.,.,/,/,/,/
COC(=O)COc1ccc(S(=O)(=O)Nc2ccc3c(c2)OCCO3)cc1Cl,.,.,.,.,25,.,46%,.,.,.
CCN(CC)S(=O)(=O)c1cc(C(=O)Nc2ccncc2)ccc1Cl,.,.,.,.,100,.,.,.,.,.
Cc1ccccc1C(=O)NNC(=S)NC(=O)COc1ccccc1,.,.,.,.,25,.,34%,80%,.,.
CC(C)OC(=O)N(C)C[C@@H]1OCc2cnnn2CCCC(=O)N([C@H](C)CO)C[C@H]1C,.,.,/,/,/,.,/,/,/,/
COC(=O)c1ccc(COc2cccn3c(N(C)C(=O)CCC4CCCC4)c(C)nc23)cc1,.,.,/,/,/,.,/,/,/,/
COc1ccc(-c2cc3ccc(OCC(C)=O)cc3oc2=O)cc1,.,.,.,.,.,.,/,/,/,/
Cn1cccc1C1C=C(c2ccc(C(C)(C)C)cc2)Nc2ncnn21 (centres undefined),.,.,.,.,100,.,50%,.,.,.
CN(C)S(=O)(=O)c1cc(NC(=O)COC(=O)Cc2ccc(Cl)cc2Cl)ccc1Cl,.,.,.,.,.,.,/,/,/,/
CN(c1ccccc1)S(=O)(=O)c1cccc(NC(=O)CSc2nnc(N)s2)c1,.,.,.,.,100,.,35%,.,.,.
O=C(Nc1cc(C(F)(F)F)cc(C(F)(F)F)c1)O[C@@H]1c2ccccc2[C@@H]2Cc3csc[n+]3[C@H]12,/,/,/,/,/,.,/,/,/,/
C[C@@H]1C(=O)O[C@H]2CC34[C@H]5C[C@@H](C(C)(C)C)[C@]36[C@@H](OC(=O)[C@@H]6O)O[C@@]4(C(=O)O5)[C@]21O (some centres undefined),.,.,.,.,.,.,/,/,/,/
Cc1ccc(NC(=O)C2=CCN(S(=O)(=O)c3ccc(F)cc3)CC2)c(C)c1,.,.,.,.,100,.,.,.,.,.
CCc1nc2ccc(C(=O)NCCc3c[nH]c4ccccc34)cn2c1N(C=O)CCC(C)C,.,.,/,/,/,.,/,/,/,/
O=S(=O)(Nc1nc(-c2ccccc2)cs1)c1cccc(C(F)(F)F)c1,.,.,.,.,100,.,25%,.,.,.
